ChEMBL document CHEMBL4118152, “Discovery of Potent and Selective Periphery-Restricted Quinazoline Inhibitors of the Cyclic Nucleotide Phosphodiesterase PDE1” (J Med Chem, 2018)

What was measured:
[1] = target: Dual specificity calcium/calmodulin-dependent 3',5'-cyclic nucleotide phosphodiesterase 1C (Homo sapiens, UniProt Q14123); assay: Inhibition of full length recombinant human PDE1C using 3',5'-[3H]cAMP as substrate after 30 mins by scintillation proximity assay
In short: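 Human recombinant enzymes; substrate held below 1/3 of Km. IC50 reported as mean ± SEM of at least 3 determinations.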

[2] = target: cGMP-dependent 3',5'-cyclic phosphodiesterase (Homo sapiens, UniProt O00408); assay: Inhibition of full length recombinant human PDE2A1 using 3',5'-[3H]cGMP as substrate after 30 mins by scintillation proximity assay
In short: (§1)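 Enzymes were human except PDE6A, which was bovine. Each was assayed with cAMP or cGMP substrate, as appropriate to the enzyme, at concentrations below 1/3 of Km. IC50 values are mean ± SEM from n = 3 or more.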

[3] = target: cGMP-specific 3',5'-cyclic phosphodiesterase (Homo sapiens, UniProt O76074); assay: Inhibition of full length recombinant human PDE5A1 using 3',5'-[3H]cGMP as substrate after 30 mins by scintillation proximity assay; in short: as §1
[4] = target: 3',5'-cyclic-AMP phosphodiesterase 7B (Homo sapiens, UniProt Q9NP56); assay: Inhibition of full length recombinant human PDE7B using 3',5'-[3H]cAMP as substrate after 30 mins by scintillation proximity assay; in short: as §1
[5] = target: cAMP and cAMP-inhibited cGMP 3',5'-cyclic phosphodiesterase 10A (Homo sapiens, UniProt Q9Y233); assay: Inhibition of full length recombinant human PDE10A1 using 3',5'-[3H]cAMP as substrate after 30 mins by scintillation proximity assay; in short: as §1
Homo sapiens [6] = species: Homo sapiens; assay: Selectivity ratio of IC50 for full length recombinant human PDE7B to IC50 for full length recombinant human PDE1B1
In short: (§2)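 IC50s were measured against recombinant PDEs, all human except PDE6A (bovine). Each enzyme was given its appropriate cAMP or cGMP substrate at below 1/3 of its Km. IC50s are the mean of n = 3 or more. The selectivity ratio is the IC50 for the other PDE divided by the IC50 for PDE1B1 or PDE1A.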

Homo sapiens [7] = species: Homo sapiens; assay: Selectivity ratio of IC50 for full length recombinant human PDE11A4 to IC50 for full length recombinant human PDE1B1; in short: as §2
Homo sapiens [8] = species: Homo sapiens; assay: Selectivity ratio of IC50 for full length recombinant human PDE2A1 to IC50 for full length recombinant human PDE1A; in short: as §2
Homo sapiens [9] = species: Homo sapiens; assay: Selectivity ratio of IC50 for full length recombinant human PDE9A1 to IC50 for full length recombinant human PDE1A; in short: as §2
[10] = Fraction unbound in Wistar Hannover rat plasma at 1 mg/kg, sc measured at 1 hr post dose by LC-MS/MS analysis; type: ADME, organism-based; conditions: in vivo
[11] = Fraction unbound in Wistar Hannover rat brain at 1 mg/kg, sc measured at 1 hr post dose by LC-MS/MS analysis; type: ADME, organism-based; conditions: in vivo
[12] = Fraction unbound in Wistar Hannover rat brain at 1 mg/kg, sc measured at 2 hrs post dose by LC-MS/MS analysis; type: ADME, organism-based; conditions: in vivo
[13] = Fraction unbound in Wistar Hannover rat brain at 1 mg/kg, sc measured at 4 hrs post dose by LC-MS/MS analysis; type: ADME, organism-based; conditions: in vivo, BLD = below limit of detection
[14] = Ratio of fraction unbound in Wistar Hannover rat brain to plasma at 1 mg/kg, sc measured at 1 hr post dose by LC-MS/MS analysis; type: ADME, organism-based; conditions: in vivo
[15] = Ratio of drug uptake in cerebrospinal fluid to fraction unbound in plasma in Wistar Hannover rat at 1 mg/kg, sc measured at 0.5 hrs post dose by LC-MS/MS analysis; type: ADME, organism-based, CSF/Plasma; conditions: in vivo
[16] = Ratio of drug uptake in cerebrospinal fluid to fraction unbound in plasma in Wistar Hannover rat at 1 mg/kg, sc measured at 2 hrs post dose by LC-MS/MS analysis; type: ADME, organism-based, CSF/Plasma; conditions: in vivo
[17] = target: Beta-2 adrenergic receptor (Homo sapiens) (UniProt P07550); assay: Inhibition of human beta 2 adrenergic receptor at 10 uM relative to control
[18] = target: Cannabinoid receptor 1 (Homo sapiens) (UniProt P21554); assay: Inhibition of human cannabinoid CB1 receptor at 10 uM relative to control
[19] = target: Gastrin/cholecystokinin type B receptor (Homo sapiens) (UniProt P32239); assay: Inhibition of human cholecystokinin CCK2 receptor at 10 uM relative to control
[20] = target: D(1A) dopamine receptor (Homo sapiens) (UniProt P21728); assay: Inhibition of human dopamine D1 receptor at 10 uM relative to control
[21] = target: D(3) dopamine receptor (Homo sapiens) (UniProt P35462); assay: Inhibition of human dopamine D3 receptor at 10 uM relative to control
[22] = target: D(4) dopamine receptor (Homo sapiens) (UniProt P21917); assay: Inhibition of dopamine D4 receptor (unknown origin) at 10 uM relative to control
[23] = target: Muscarinic acetylcholine receptor M3 (Homo sapiens) (UniProt P20309); assay: Inhibition of human muscarinic M3 receptor at 10 uM relative to control
[24] = target: Sodium-dependent noradrenaline transporter (Homo sapiens) (UniProt P23975); assay: Inhibition of human norepinephrine transporter at 10 uM relative to control
[25] = target: Substance-P receptor (Homo sapiens) (UniProt P25103); assay: Inhibition of human NK1 receptor at 10 uM relative to control
Caspase-3 (Homo sapiens) = Caspase-3 (Homo sapiens) (UniProt P42574); assay: Inhibition of recombinant human Caspase-3 using benzyloxycarbonyl- Asp-Glu-Val-Asp-AFC as substrate at 10 uM after 60 mins by fluorimetric method relative to control
CYP2C19 = CYP2C19 (Homo sapiens, UniProt P33261); assay: Inhibition of human CYP2C19 at 10 uM relative to control; type: ADME
[26] = target: Cysteinyl leukotriene receptor 1 (Homo sapiens) (UniProt Q9Y271); assay: Inhibition of human leukotriene D4 receptor at 10 uM relative to control
[27] = target: Motilin receptor (Homo sapiens) (UniProt O43193); assay: Inhibition of human Motilin receptor at 10 uM relative to control
[28] = target: Substance-K receptor (Homo sapiens) (UniProt P21452); assay: Inhibition of NK2 receptor (unknown origin) at 10 uM relative to control
Rattus norvegicus [29] = species: Rattus norvegicus; assay: Inhibition of rat GABA-A receptor at 10 uM relative to control
Rattus norvegicus [30] = species: Rattus norvegicus; assay: Inhibition of rat brain GABA transporter assessed as [3H]GABA uptake at 10 uM after 30 mins by scintillation counting analysis relative to control
[31] = target: Glutamate receptor ionotropic, kainate (Rattus norvegicus) (UniProt P22756+Q01812+P42260+P42264+Q63273); assay: Inhibition of rat brain Glutamate receptor, ionotropic kainate assessed as [3H]kainic acid uptake at 10 uM after 60 mins by scintillation counting analysis relative to control
[32] = target: Urotensin-2 receptor (Homo sapiens) (UniProt Q9UKP6); assay: Inhibition of human urotensin-2 receptor at 10 uM relative to control
Homo sapiens [33] = species: Homo sapiens; assay: Inhibition of human GABA-B receptor at 10 uM relative to control

Sequence of Substance-P receptor (Homo sapiens) (P25103 whole entry): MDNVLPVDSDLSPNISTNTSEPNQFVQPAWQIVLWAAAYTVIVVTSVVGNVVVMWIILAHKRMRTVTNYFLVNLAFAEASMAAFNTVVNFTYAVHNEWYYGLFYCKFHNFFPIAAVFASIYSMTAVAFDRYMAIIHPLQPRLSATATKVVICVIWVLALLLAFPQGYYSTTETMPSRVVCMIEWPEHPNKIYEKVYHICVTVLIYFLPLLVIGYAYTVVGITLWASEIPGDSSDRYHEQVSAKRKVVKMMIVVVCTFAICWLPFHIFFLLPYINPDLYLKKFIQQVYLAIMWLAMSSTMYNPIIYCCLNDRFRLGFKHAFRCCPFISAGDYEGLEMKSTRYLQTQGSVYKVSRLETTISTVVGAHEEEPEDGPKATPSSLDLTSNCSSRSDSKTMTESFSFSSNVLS
Sequence of Dual specificity calcium/calmodulin-dependent 3',5'-cyclic nucleotide phosphodiesterase 1C (Q14123 whole entry): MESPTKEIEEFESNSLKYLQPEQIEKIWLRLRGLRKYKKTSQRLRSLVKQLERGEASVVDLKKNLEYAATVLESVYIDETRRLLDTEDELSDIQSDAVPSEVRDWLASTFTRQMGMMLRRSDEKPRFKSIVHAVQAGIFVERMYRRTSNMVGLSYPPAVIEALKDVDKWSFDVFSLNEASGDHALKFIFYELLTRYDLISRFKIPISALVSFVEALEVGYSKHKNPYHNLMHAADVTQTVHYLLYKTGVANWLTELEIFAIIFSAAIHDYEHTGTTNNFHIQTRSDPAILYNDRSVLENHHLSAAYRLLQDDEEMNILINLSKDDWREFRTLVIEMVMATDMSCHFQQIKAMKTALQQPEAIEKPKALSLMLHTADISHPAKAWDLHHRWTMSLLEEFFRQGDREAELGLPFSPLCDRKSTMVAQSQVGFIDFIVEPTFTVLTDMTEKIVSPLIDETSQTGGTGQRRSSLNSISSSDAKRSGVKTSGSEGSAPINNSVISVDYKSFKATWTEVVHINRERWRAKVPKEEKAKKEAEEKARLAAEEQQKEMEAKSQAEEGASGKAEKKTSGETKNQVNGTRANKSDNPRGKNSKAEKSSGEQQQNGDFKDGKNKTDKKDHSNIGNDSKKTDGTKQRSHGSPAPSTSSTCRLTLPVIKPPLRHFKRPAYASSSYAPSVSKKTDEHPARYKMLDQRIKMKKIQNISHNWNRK
Sequence of Muscarinic acetylcholine receptor M3 (Homo sapiens) (P20309 whole entry, looked up): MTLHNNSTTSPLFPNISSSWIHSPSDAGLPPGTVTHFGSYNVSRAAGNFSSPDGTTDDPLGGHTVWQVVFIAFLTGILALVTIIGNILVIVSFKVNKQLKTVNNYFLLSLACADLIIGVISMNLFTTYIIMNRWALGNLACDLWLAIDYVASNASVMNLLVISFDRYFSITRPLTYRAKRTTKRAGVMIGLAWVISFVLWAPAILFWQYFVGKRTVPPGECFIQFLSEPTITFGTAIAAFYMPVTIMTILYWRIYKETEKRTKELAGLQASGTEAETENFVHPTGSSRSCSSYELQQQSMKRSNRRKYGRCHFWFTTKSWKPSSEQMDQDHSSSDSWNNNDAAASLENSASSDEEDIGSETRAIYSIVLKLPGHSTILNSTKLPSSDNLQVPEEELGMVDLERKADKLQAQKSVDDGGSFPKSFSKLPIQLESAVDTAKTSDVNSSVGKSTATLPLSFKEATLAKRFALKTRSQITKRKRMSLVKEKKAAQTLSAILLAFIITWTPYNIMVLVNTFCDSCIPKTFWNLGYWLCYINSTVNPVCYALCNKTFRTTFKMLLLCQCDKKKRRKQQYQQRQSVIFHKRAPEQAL
Sequence of cGMP-dependent 3',5'-cyclic phosphodiesterase (O00408 whole entry): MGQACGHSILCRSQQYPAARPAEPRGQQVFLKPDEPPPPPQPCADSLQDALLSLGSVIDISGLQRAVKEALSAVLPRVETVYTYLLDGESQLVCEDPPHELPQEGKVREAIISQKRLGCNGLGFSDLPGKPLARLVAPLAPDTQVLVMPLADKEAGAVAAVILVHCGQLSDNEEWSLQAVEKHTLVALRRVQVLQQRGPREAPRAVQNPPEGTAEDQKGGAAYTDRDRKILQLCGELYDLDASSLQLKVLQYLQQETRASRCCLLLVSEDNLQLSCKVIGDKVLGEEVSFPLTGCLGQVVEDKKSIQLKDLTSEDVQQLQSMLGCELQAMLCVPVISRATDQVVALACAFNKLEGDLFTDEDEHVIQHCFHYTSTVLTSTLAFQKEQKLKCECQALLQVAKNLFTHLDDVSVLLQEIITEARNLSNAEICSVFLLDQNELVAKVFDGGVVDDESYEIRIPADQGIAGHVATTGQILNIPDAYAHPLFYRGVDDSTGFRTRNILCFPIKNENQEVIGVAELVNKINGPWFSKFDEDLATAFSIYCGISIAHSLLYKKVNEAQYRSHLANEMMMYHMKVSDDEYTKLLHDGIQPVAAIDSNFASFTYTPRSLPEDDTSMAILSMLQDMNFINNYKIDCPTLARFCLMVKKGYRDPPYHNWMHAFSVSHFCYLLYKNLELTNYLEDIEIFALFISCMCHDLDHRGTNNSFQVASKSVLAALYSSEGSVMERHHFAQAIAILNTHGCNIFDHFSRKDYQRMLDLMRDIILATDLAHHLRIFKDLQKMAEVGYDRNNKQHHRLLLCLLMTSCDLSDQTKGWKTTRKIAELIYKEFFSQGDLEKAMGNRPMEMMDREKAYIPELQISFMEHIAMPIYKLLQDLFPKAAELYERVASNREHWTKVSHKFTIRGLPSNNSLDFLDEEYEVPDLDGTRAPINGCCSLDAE
Sequence of Gastrin/cholecystokinin type B receptor (Homo sapiens) (P32239 whole entry): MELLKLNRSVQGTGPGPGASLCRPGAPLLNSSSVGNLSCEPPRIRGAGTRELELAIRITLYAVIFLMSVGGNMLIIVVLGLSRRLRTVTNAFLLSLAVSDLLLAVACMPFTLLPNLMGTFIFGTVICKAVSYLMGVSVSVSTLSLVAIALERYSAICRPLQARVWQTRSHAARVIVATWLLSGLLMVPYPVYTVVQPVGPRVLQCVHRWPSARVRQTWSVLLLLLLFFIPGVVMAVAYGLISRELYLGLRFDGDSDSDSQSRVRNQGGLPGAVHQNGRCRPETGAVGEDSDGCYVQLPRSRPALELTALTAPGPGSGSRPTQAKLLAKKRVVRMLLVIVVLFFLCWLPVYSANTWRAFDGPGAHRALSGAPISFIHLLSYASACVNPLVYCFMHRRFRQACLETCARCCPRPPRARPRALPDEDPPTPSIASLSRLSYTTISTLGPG
Sequence of Caspase-3 (Homo sapiens) (P42574 29-175 limits assumed): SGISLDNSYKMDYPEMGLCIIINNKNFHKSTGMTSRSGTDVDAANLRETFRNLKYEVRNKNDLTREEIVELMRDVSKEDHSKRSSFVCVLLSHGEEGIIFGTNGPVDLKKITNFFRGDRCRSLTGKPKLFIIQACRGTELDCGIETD
Sequence of Caspase-3 (Homo sapiens) (P42574 176-277 limits assumed): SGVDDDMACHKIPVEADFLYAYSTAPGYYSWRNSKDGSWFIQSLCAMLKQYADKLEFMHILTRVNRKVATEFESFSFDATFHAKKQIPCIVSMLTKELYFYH
Sequence of Beta-2 adrenergic receptor (Homo sapiens) (P07550 whole entry, looked up): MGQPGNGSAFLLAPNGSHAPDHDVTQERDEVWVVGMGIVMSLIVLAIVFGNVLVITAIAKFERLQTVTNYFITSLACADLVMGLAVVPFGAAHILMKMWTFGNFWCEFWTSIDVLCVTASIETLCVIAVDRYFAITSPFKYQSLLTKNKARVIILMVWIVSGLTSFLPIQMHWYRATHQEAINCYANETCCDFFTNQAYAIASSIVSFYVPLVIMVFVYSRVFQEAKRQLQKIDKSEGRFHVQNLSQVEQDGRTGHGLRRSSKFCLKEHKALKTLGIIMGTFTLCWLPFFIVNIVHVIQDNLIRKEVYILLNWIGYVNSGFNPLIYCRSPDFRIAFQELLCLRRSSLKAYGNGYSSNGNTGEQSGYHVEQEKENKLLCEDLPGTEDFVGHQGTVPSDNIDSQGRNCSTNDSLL
Sequence of Urotensin-2 receptor (Homo sapiens) (Q9UKP6 whole entry): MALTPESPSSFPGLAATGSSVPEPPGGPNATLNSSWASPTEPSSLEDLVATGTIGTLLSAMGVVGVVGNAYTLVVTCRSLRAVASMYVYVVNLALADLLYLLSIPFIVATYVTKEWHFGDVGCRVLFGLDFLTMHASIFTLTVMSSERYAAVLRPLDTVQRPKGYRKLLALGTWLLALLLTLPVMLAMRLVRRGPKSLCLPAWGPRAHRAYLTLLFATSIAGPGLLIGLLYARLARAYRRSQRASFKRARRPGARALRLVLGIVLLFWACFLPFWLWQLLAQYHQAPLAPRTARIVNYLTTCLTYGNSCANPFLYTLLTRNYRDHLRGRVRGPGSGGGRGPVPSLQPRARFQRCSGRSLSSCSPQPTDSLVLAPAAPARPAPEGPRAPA
Sequence of 3',5'-cyclic-AMP phosphodiesterase 7B (Q9NP56 whole entry): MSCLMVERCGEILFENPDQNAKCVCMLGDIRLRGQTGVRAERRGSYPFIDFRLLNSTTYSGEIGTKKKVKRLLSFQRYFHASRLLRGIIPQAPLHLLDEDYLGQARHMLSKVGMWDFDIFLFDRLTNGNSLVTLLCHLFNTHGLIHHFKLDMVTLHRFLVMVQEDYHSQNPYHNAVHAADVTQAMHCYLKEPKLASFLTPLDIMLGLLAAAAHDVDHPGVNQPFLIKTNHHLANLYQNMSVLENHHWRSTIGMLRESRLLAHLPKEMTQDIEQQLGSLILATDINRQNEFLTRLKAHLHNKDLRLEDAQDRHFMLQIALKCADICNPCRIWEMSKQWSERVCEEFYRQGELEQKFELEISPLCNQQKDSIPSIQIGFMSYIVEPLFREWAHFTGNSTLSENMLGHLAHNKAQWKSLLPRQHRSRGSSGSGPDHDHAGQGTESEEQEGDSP
Sequence of Cysteinyl leukotriene receptor 1 (Homo sapiens) (Q9Y271 whole entry): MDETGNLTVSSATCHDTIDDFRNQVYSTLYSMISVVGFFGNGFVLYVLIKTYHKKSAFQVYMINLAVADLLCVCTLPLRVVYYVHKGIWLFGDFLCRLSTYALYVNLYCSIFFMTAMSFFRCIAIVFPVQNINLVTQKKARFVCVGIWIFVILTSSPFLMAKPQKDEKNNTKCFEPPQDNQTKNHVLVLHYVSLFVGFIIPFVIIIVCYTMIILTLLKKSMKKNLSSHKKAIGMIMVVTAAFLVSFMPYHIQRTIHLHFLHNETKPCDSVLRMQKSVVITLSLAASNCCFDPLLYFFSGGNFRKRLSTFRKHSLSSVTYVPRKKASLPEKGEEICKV

COc1ccc2c(N[C@@H](C)Cc3cc(C)[nH]n3)ncnc2c1OC
IC50 [1]: 0.038 µM
IC50 [2]: 47.6 µM
IC50 [3]: 54.3 µM
IC50 [4]: 41.3 µM
IC50 [5]: 0.409 µM
Ratio IC50 (Homo sapiens [6]): 4540
Ratio IC50 (Homo sapiens [7]): 3740
Ratio IC50 (Homo sapiens [8]): 1130
Ratio IC50 (Homo sapiens [9]): > 4760
Cp(f) [10]: 120 nM
Drug uptake(free) [11]: 4 nM
Drug uptake(free) [12]: 2 nM
Drug uptake(free) [13]: Bld
Ratio [14]: 0.03
Ratio [15]: 0.12 to 0.14
Ratio [16]: 0.2
inhibition [17]: < 50%
inhibition [18]: < 50%
inhibition [19]: < 50%
inhibition [20]: < 50%
inhibition [21]: < 50%
inhibition [22]: < 50%
inhibition [23]: < 50%
inhibition [24]: < 50%
inhibition [25]: < 50%
inhibition (Caspase-3 (Homo sapiens)): < 50%
inhibition at 10 µM (CYP2C19): < 50%
inhibition [26]: < 50%
inhibition [27]: < 50%
inhibition [28]: < 50%
inhibition (Rattus norvegicus [29]): < 50%
inhibition (Rattus norvegicus [30]): < 50%
inhibition [31]: < 50%
inhibition [32]: < 50%
inhibition (Homo sapiens [33]): < 50%
